From the RNAGym collection of RNA variant scans (doi:10.1038/s41586-018-0170-7)

B1: tRNA (parent)
chain: GUUCCGUUGGCGUAAUGGUAACGCGUCUCCCUCCUAAGGAGAAGACUGCGGGUUCGAGUCCCGUACGGAACG

Variants of: B1
Experiment: yeast fitness, log relative to wild type (ln ratio); higher = fitter; tRNA-Arg(CCU), competitive growth, 37 C, 1 M NaCl
How it was run: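 Fitness is the natural log of a genotype's generation count divided by that of the wild type. A combinatorial library of tRNA-Arg(CCU) variants sat on a HIS3 centromeric plasmid in BY4742 lacking the chromosomal gene, from two independent transformations. Pools grew 4 generations in SC-HIS at 30 °C, then ~6.5 generations (~26.5 h) in SC-HIS 1M NaCl at 37 °C, with three outputs per input. Generations came from OD-scaled log2 output/input frequency, inverse-variance weighted across replicates, with variants counted by 125 bp paired-end Illumina sequencing.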

Row | Variant | yeast fitness (ln)
1 | AUUCCGUUGGCGUAAUGGUAACGCGUCUCCCUCCUAAGGAGAAGAUUGCGGGUUCGAGUCCCGUAUGGAUUG | -0.214
2 | AGUCCGUUGGCGUAAUGGUAACGCGUCUCCCUCCUAAGGAGACGAUUGCGGGUUCGAGUCCCGUACGGAGCG | -0.114
3 | AGUCCUUUGGCGUAAUGGUAACGCGUUUCCCUCCUAAGGAGAAGACUGCGGGUUCGAGUCCCGUAAGGGGUG | -0.408
4 | GCUCCUUUGGCGUAAUGGUAACGCGUCUCCCUCCUAAGGAGAAGAUUGCGGGUUCGAGUCCCGUACGGAGCG | -0.0195
5 | AGUCCUUUGGCGUAAUGGUAACGCGUCUCCCUCCUAAGGAGAAGAUUGCGGGUUCGAGUCCCGUAUGGGAUG | -0.466
6 | AUUCCAUUGGCGUAAUGGUAACGCGUUUCCCUCCUAAGGAGACGAUUGCGGGUUCGAGUCCCGUAUGGAGUG | -0.338
7 | ACUCCAUUGGCGUAAUGGUAACGCGUCUCCCUCCUAAGGAGACGAUUGCGGGUUCGAGUCCCGUACGGAAUG | -0.0914
8 | GCUCCUUUGGCGUAAUGGUAACGCGUCUCCCUCCUAAGGAGAAGACUGCGGGUUCGAGUCCCGUAUGGGUCG | -0.179
9 | GUUCCUUUGGCGUAAUGGUAACGCGUUUCCCUCCUAAGGAGAAGACUGCGGGUUCGAGUCCCGUAUGGGGUG | -0.355
10 | GUUCCUUUGGCGUAAUGGUAACGCGUCUCCCUCCUAAGGAGACGAUUGCGGGUUCGAGUCCCGUAUGGAUCG | -0.234
11 | GGUCCUUUGGCGUAAUGGUAACGCGUCUCCCUCCUAAGGAGACGAUUGCGGGUUCGAGUCCCGUAAGGGUCG | -0.0302
12 | AGUCCUUUGGCGUAAUGGUAACGCGUCUCCCUCCUAAGGAGAAGACUGCGGGUUCGAGUCCCGUACGGAUUG | -0.22
13 | GGUCCGUUGGCGUAAUGGUAACGCGUUUCCCUCCUAAGGAGAAGAUUGCGGGUUCGAGUCCCGUACGGGGUG | -0.169
14 | AUUCCAUUGGCGUAAUGGUAACGCGUUUCCCUCCUAAGGAGAAGAUUGCGGGUUCGAGUCCCGUACGGAACG | -0.143
15 | GCUCCUUUGGCGUAAUGGUAACGCGUCUCCCUCCUAAGGAGAAGAUUGCGGGUUCGAGUCCCGUAAGGAGCG | -0.013
16 | GGUCCAUUGGCGUAAUGGUAACGCGUCUCCCUCCUAAGGAGACGACUGCGGGUUCGAGUCCCGUAAGGGGUG | -0.154
17 | AGUCCUUUGGCGUAAUGGUAACGCGUCUCCCUCCUAAGGAGAAGAUUGCGGGUUCGAGUCCCGUACGGGAUG | -0.3
18 | GGUCCGUUGGCGUAAUGGUAACGCGUUUCCCUCCUAAGGAGACGACUGCGGGUUCGAGUCCCGUAUGGGGCG | -0.348
19 | GCUCCUUUGGCGUAAUGGUAACGCGUCUCCCUCCUAAGGAGACGAUUGCGGGUUCGAGUCCCGUAUGGAGUG | -0.352

Row | Variant | yeast fitness (ln)
20 | GGUCCUUUGGCGUAAUGGUAACGCGUCUCCCUCCUAAGGAGACGACUGCGGGUUCGAGUCCCGUACGGAGUG | -0.282
21 | ACUCCUUUGGCGUAAUGGUAACGCGUCUCCCUCCUAAGGAGACGAUUGCGGGUUCGAGUCCCGUACGGGGUG | -0.124
22 | AUUCCAUUGGCGUAAUGGUAACGCGUCUCCCUCCUAAGGAGACGACUGCGGGUUCGAGUCCCGUACGGAUCG | -0.221
23 | GGUCCAUUGGCGUAAUGGUAACGCGUUUCCCUCCUAAGGAGAAGAUUGCGGGUUCGAGUCCCGUACGGAUCG | -0.106
24 | ACUCCAUUGGCGUAAUGGUAACGCGUCUCCCUCCUAAGGAGAAGAUUGCGGGUUCGAGUCCCGUACGGAUCG | -0.0702
25 | GGUCCUUUGGCGUAAUGGUAACGCGUCUCCCUCCUAAGGAGACGACUGCGGGUUCGAGUCCCGUAAGGAGUG | -0.265
26 | GGUCCGUUGGCGUAAUGGUAACGCGUCUCCCUCCUAAGGAGAAGACUGCGGGUUCGAGUCCCGUAAGGGAUG | -0.145
27 | ACUCCUUUGGCGUAAUGGUAACGCGUCUCCCUCCUAAGGAGAAGACUGCGGGUUCGAGUCCCGUAAGGAUCG | -0.234
28 | GUUCCGUUGGCGUAAUGGUAACGCGUUUCCCUCCUAAGGAGACGACUGCGGGUUCGAGUCCCGUAUGGAACG | -0.216
29 | AGUCCUUUGGCGUAAUGGUAACGCGUUUCCCUCCUAAGGAGAAGACUGCGGGUUCGAGUCCCGUACGGGGCG | -0.376
30 | AGUCCAUUGGCGUAAUGGUAACGCGUCUCCCUCCUAAGGAGAAGACUGCGGGUUCGAGUCCCGUAUGGAGUG | -0.578
31 | AUUCCGUUGGCGUAAUGGUAACGCGUCUCCCUCCUAAGGAGAAGAUUGCGGGUUCGAGUCCCGUAAGGAUCG | -0.0792
32 | GCUCCUUUGGCGUAAUGGUAACGCGUCUCCCUCCUAAGGAGAAGACUGCGGGUUCGAGUCCCGUAUGGGUUG | -0.468
33 | AGUCCGUUGGCGUAAUGGUAACGCGUUUCCCUCCUAAGGAGAAGAUUGCGGGUUCGAGUCCCGUACGGGUUG | -0.18
34 | AGUCCUUUGGCGUAAUGGUAACGCGUUUCCCUCCUAAGGAGACGAUUGCGGGUUCGAGUCCCGUAAGGAAUG | -0.41
35 | GGUCCAUUGGCGUAAUGGUAACGCGUUUCCCUCCUAAGGAGACGAUUGCGGGUUCGAGUCCCGUAAGGGUUG | -0.65
36 | AGUCCUUUGGCGUAAUGGUAACGCGUUUCCCUCCUAAGGAGAAGAUUGCGGGUUCGAGUCCCGUAUGGGUUG | -0.462
37 | GUUCCGUUGGCGUAAUGGUAACGCGUUUCCCUCCUAAGGAGACGAUUGCGGGUUCGAGUCCCGUAUGGAACG | -0.217
38 | GGUCCUUUGGCGUAAUGGUAACGCGUUUCCCUCCUAAGGAGAAGACUGCGGGUUCGAGUCCCGUAAGGGGUG | -0.25
